Screening data (PubChem)
DTT redox prof = compounds producing H2O2 with reducing agent – biochemical, NIH compound library profiling, artefact control for MLSCN library redox annotation, primary screen; DTT-dependent redox cycling H2O2, phenol red/HRP absorbance; 100% = 100 µM peroxide control, 0% = buffer; activation, % at 10 µM; 200,000 tested, 0.03% active; AID 878;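 active = activation of at least 50% relative to the plate's high and low controls in the primary single-dose screen; inactive = activation below 50%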;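 also: compound incubated with DTT at 0.8 mM final as the reducing agent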
Avidin bead fluor = compound fluoresces at 488/530 nm on avidin beads. compound fluorescence 488/530 nm, flow cytometry; active compounds read high. fluorescence (KMESF) at 10 µM. 220,000 tested, 0.38% active; in the data active = fluorescence above about 47
GSH fluor = GSH bead compound fluorescence profile. GSH beads flow cytometry, compound fluorescence 488/530 nm; active compounds read high. fluorescence (KMESF) at 10 µM. 190,000 tested, 0.25% active. AID 1776; in the data active = fluorescence above about 89;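 also: glutathione beads carrying GST-tagged Bcl family fusion proteins plus one bare bead set; values are compound well signal with DMSO vehicle wells as background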
ABCB1 inh = human ABCB1 inhibition, ABCG2 as counter-screen; P08183; CCRF-Adr cells, JC-1 efflux, flow cytometry; inhibition, % at 6.6 µM; 190,000 tested, 0.067% active; AID 1326; in the data active = inhibition above about 40%;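 also: 0% = vehicle and 100% = reference inhibitor; higher value means more JC-1 retained so stronger ABCB1 efflux block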
Target sequence (P08183 whole entry, looked up): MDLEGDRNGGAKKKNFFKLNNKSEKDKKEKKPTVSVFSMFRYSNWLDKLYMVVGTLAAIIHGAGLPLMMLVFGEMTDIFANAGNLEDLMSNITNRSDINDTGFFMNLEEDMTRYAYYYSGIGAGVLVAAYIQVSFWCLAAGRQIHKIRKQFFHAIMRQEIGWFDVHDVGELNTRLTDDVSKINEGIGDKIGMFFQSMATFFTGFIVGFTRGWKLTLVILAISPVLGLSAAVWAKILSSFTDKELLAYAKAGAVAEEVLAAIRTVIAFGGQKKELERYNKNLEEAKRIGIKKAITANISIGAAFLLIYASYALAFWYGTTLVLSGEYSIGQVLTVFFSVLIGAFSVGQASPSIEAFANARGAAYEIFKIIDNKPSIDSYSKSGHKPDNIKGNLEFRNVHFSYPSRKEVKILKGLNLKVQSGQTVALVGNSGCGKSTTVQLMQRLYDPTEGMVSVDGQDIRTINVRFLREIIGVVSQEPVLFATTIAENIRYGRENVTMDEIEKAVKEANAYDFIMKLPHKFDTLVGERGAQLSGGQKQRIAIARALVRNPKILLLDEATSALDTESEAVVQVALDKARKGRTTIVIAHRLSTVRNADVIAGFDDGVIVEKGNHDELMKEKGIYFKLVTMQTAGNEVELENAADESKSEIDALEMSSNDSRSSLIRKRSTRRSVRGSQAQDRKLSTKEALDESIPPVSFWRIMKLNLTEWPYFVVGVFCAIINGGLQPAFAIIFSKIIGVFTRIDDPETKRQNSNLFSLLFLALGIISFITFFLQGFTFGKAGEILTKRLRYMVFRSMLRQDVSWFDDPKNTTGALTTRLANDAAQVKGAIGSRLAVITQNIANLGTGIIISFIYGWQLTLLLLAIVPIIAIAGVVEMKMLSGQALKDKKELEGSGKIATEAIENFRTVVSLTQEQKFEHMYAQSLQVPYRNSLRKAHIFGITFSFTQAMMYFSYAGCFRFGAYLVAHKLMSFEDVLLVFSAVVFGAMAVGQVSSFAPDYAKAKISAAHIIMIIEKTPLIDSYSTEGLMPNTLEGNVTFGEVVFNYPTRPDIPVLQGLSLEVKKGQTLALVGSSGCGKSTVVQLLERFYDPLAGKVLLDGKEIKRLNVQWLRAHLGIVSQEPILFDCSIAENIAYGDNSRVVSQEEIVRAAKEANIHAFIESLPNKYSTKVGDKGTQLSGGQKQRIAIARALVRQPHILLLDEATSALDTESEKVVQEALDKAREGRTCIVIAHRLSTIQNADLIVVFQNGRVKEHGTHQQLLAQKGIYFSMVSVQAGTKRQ
ABCG2 block = blocks JC-1 efflux by human ABCG2 transporter | IgMXP3 cells, flow cytometry | Q9UNQ0 | AID 1325 | inhibition, % at 6.6 µM | 190,000 tested, 0.1% active;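 active = inhibition above 80%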;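 also: 0% = DMSO and 100% = nicardipine control wells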
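test system = two drug-resistant human cell lines, ABCG2 and ABCB1 | amount = 3 million cells/mL final, two lines in 1:1 ratio | reagent = JC-1 transporter substrate | doses = one concentration, 6.6 µM final | incubation = 10 min at 25 °C | signal = flow cytometric JC-1 green MFI at 530 nm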
Numbers without * were called inactive; x = no result given; + = active, no number. Most compounds without a hit are left out; they make up all but 0.72% or so of the library.

SMILES	DTT redox prof	Avidin bead fluor	GSH fluor	ABCB1 inh	ABCG2 block
Cc1cccc(C(=O)OCC(=O)Nc2ccc(N3CCCCC3)cc2)c1O	-0.6	25	24	0.4	4.9
C=CCOC(=O)c1cc(-c2ccc(/C=C3\C(=O)NC(=O)C(C#N)=C3C)o2)ccc1Cl	17.3	5	260*	-0.4	-0.7
O=c1oc2ccccc2c(O)c1C=Nc1cccnc1	0.5	12	25	0.7	3.6
O=C(Nc1ccc2c(c1)OCO2)[C@@H]1[C@@H]2C(=O)N(C3CCCCC3)C(=O)[C@@H]2C2c3ccccc3C=CN21 (stereo not given in full)	1.9	8	237*	-0.1	0.0
CCOC(=O)c1c(NC(=O)N/N=C/c2ccccc2OCC)sc(C(C)=O)c1C	-0.8	5	447*	0.2	-0.1
COc1ccccc1N1CCN(/N=C/C=C/c2ccccc2[N+](=O)[O-])CC1	x	8	x	x	x
Cn1nc(C(F)(F)F)c(-c2ccc(F)cc2)c1NC(=O)c1ccco1	x	61*	x	x	x
CCc1nnc(NC(=O)CSc2nnc(CCc3nc4ccccc4[nH]3)n2C)s1	3.0	7	286*	0.2	0.3
CC(C)(C)C(=O)NC1CCN(S(=O)(=O)c2ccc(C(F)(F)F)cc2)CC1	0.3	14	28	0.0	22.7
Cc1cc(C)c2c3c(sc2n1)C1(CCSCC1)C(C#N)=C(N)O3	1.9	7	24	0.2	2.0
FC(F)(F)c1ccc(NC(=S)NCc2ccccc2)cc1	-0.2	25	17	0.6	2.5
Cc1ccc(OC(=O)C23CC4CC(CC(C4)C2)C3)c(C)n1	-0.4	111*	10	2.3	2.5
O=S(=O)(Nc1ccccc1)c1ccc2c(c1)CCO2	x	8	x	x	x
O=c1oc2ccccc2c(O)c1/C=N/c1ccccn1	-0.4	6	263*	-0.3	-1.1
C[n+]1ccccc1COc1ccc(C(C)(C)C)cc1	-0.2	7	11	0.2	0.0
O=c1c2ccccc2nc(SCc2cccc(F)c2)n1Cc1ccco1	-3.0	72*	25	0.2	2.1
Cc1cc2oc(=O)cc(Cn3ccnc3)c2cc1C	3.0	8	273*	0.1	0.9
CCCCN1C(=O)N(C)C2C1N(C)C(=O)N2CCCC (stereo not given)	1.7	5	130*	-0.5	-0.3
COc1cc(CN2CCN(c3cccc(C)c3C)CC2)cc(Br)c1O	-0.8	8	272*	-0.1	-0.2
CCCS(=O)(=O)N1CCCC(C(=O)NCCCN2CCN(c3cccc(Cl)c3)CC2)C1 (stereo not given)	3.3	150*	29	0.4	1.6
COCCn1c(SCC(=O)NC(=O)NC(C)(C)C)nc2ccccc21	0.2	8	4	0.4	1.1
COc1cc(/C=N/NC(=S)NC2CC3CC2C2C=CCC32)ccc1O (stereo not given)	x	7	x	x	x
Cc1ccc(NC(=O)c2ccc(OC(=O)CCN3C(=O)c4ccccc4C3=O)cc2)cc1	2.1	48*	10	0.6	3.4
Cc1ccc(SCc2nc3ncccn3c2Br)cc1	x	75*	x	x	x
Cc1ccc(NC(CNS(=O)(=O)c2ccc(Cl)cc2)c2ccccc2)cc1 (stereo not given)	2.0	121*	13	0.2	0.7
SMILES	DTT redox prof	Avidin bead fluor	GSH fluor	ABCB1 inh	ABCG2 block
N#Cc1c(NC(=O)c2ccc(Br)o2)n(-c2ccccc2)c2nc3ccccc3nc12	x	11	x	x	x
COc1ccc(-n2c(C)cc(/C=N/Nc3nc(N4CCOCC4)nc(N4CCOCC4)n3)c2C)cc1	-0.6	14	13	1.9	8.6
CCOC(=O)CCn1nc(-c2ccc(Cl)cc2)cc1N	0.4	48*	36	0.1	29.1
COc1ccc([N+](=O)[O-])cc1N(CC(=O)Nc1ccccc1C(=O)NC(C)C)S(C)(=O)=O	0.3	9	16	0.8	14.6
CCCC(CCC(=O)Nc1ccn(-c2ccccc2)n1)C(=O)O (stereo not given)	x	9	x	x	x
CCOc1cc(NC(=S)Nc2ccccc2OC)c(OCC)cc1NC(=O)c1ccccc1C	1.1	10	27	2.1	7.1
COc1ccc(NC(=O)N2CCOCC2)cc1OC	0.1	6	261*	0.1	0.4
CC(=O)N1c2ccccc2NC2=C(C(=O)CCC2)C1c1ccc(F)cc1 (stereo not given)	0.0	9	52	1.2	9.4
CCOC(=O)c1c(C)[nH]c(C(=O)COC(=O)C(C)N2C(=O)C3CCCCC3C2=O)c1C (stereo not given)	-6.6	12	8	1.6	6.0
Cc1ccsc1C(=O)OCC(=O)NCc1ccc2c(c1)OCO2	-0.3	7	261*	0.5	1.3
Cc1nc(N2CCOCC2)c(C#N)c(C)c1Br	0.4	7	260*	-0.1	-0.1
CCc1ccc(C(=O)COC(=O)c2ccc(Cl)nc2)cc1	-1.6	10	11	-0.5	0.0
Cc1ccc(S(=O)(=O)N(CC(=O)Nc2ccccc2C(=O)O)c2ccccc2)cc1	-0.4	13	23	0.1	-0.5
O=C1Nc2ncccc2OC1CCCl (stereo not given)	0.3	8	258*	0.3	1.0
Cc1ccc(S(=O)(=O)NC(=O)NCc2ccccn2)cc1	3.0	8	256*	0.1	0.7
OC12CCCCC1C(c1ccc3c(c1)OCO3)N(Cc1ccccc1F)CC2 (stereo not given)	1.4	130*	10	0.5	0.8
CCOc1ccc(Oc2ccc(C(F)(F)F)cc2N)cc1	0.0	9	4	-0.1	-2.2
CCC(=O)N(C1=C(NC)C(=O)c2ccccc2C1=O)C(C)C	-2.1	9	12	0.8	2.0
Cc1ccc(C2=NN(CCC(=O)NCc3ccc4c(c3)OCO4)C(=O)CC2)cc1	-0.8	32	226*	2.9	5.9
COc1cc(NC(=O)Cn2ccsc2=N)cc(OC)c1	x	7	x	x	x
O=C(OCCCCN1C(=O)c2ccccc2C1=O)c1ccc(S(=O)(=O)N2CCCC2)cc1	-0.6	7	266*	1.5	4.3
O=c1/c(=C/c2ccccn2)sc2n1CN(c1ccccc1)CN=2	-1.4	3	3	0.3	0.6
CCOC(=O)CCCNC(=O)CCCNC(=O)C(c1ccccc1)c1ccccc1	2.4	23	18	1.2	6.2
C=CCN1C(=O)S/C(=C/c2ccsc2)C1=O	0.9	4	108*	1.5	2.7
Cc1cc(NC(=O)CN2CCc3ccccc3C2)nc2c1c(=O)oc1ccccc12	0.3	7	19	2.0	3.5
O=[N+]([O-])c1ccc(/C=C/C2=NN(c3ccccc3)C(c3ccco3)C2)cc1 (stereo not given)	1.7	186*	83	+	+
Cc1cc(NC(=O)c2ccc(S(=O)(=O)N(C)C)cc2)n(-c2ccccn2)n1	1.6	88*	26	3.9	9.4
COCCSc1ccccc1C(=O)N1CCCC(C)C1 (stereo not given)	0.4	9	17	0.9	3.4
